Reference: the RNAGym collection of RNA variant scans (doi:10.1126/science.aae0568)
Fewer inactive variants are shown than the library holds.

B1: tRNA (parent)
chain: GUUCCGUUGGCGUAAUGGUAACGCGUCUCCCUCCUAAGGAGAAGACUGCGGGUUCGAGUCCCGUACGGAACG

Variants of: B1
Test: yeast fitness relative to wild type (ratio to wild type); higher = fitter; tRNA-Arg(CCU), competitive growth, 37 C, YPD
In short: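 Start and end populations of a pooled competition were compared by 100-nucleotide paired-end sequencing of gene amplicons. The Saccharomyces cerevisiae strains carried tRNA-Arg(CCU) gene variants at the native genomic locus, synthesised with a 3% per-site mutation rate at 69 sites, and competed in YPD at 37°C for 24 hours in six parallel replicates. Darwinian fitness relative to wild type was based on the change in genotype frequencies. Genotypes required ≥ 100 starting reads, and estimates < 0.5 were set to 0.5.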

Variant	yeast fitness
C5U C22U C33U C61G	≤ 0.5
C5U C22U C33U U53A	≤ 0.5
C5U C22U C62U	0.66
C5U C22U C66U	≤ 0.5
C5U C22U G23C A36G G67A	≤ 0.5
C5U C22U G44C	0.73
C5U C22U U53C U59G C61G C62U	≤ 0.5
C5U C24A A65U	0.733
C5U C24A C27G C61A C66G	0.624
C5U C24A C33U A70U	≤ 0.5
C5U C24A C33U U47C G63A G67U	0.718
C5U C24A G41A A69C	≤ 0.5
C5U C24G	0.571
C5U C24G A37U G56A A65C	≤ 0.5
C5U C24G A40C A69C	0.522
C5U C24G A42C U53G	≤ 0.5
C5U C24G C30G A36U C55U A69C	≤ 0.5
C5U C24G C31G C61G	≤ 0.5
C5U C24G U32G A36G C60A A65U	0.535
C5U C24U A36G G41C	≤ 0.5
C5U C24U A42C	0.746
C5U C24U A42C A57U	0.534
C5U C24U A42C A57U C62A	≤ 0.5
C5U C24U A42C A57U G63C	≤ 0.5

Variant	yeast fitness
C5U C24U C29A	0.574
C5U C24U C46G A65C	0.537
C5U C24U G44C C60A	0.527
C5U C24U U32C	0.72
C5U C27A	0.817
C5U C27A A42U G48A C49G C60A	0.592
C5U C27A G41C A57U	≤ 0.5
C5U C27A G63C	≤ 0.5
C5U C27G	0.61
C5U C27G A69C	≤ 0.5
C5U C27G C31G	0.679
C5U C27G C31G G44C A45G	≤ 0.5
C5U C27G C33G G41C C61A	≤ 0.5
C5U C27G C55G A69U	≤ 0.5
C5U C27G G38U	≤ 0.5
C5U C27G G39C G52A	≤ 0.5
C5U C27G U28G	≤ 0.5
C5U C27G U32A	0.561
C5U C27U A37C	≤ 0.5
C5U C27U A37C C60A	0.546
C5U C27U A37C C60A C66U	≤ 0.5
C5U C27U A37G A40C U47A	≤ 0.5
C5U C27U C61G	≤ 0.5
C5U C27U G48A G67C	≤ 0.5

Variant	yeast fitness
C5U C27U G56A	0.704
C5U C27U U28G C33G A36G	≤ 0.5
C5U C29A	0.569
C5U C29A A45C	0.669
C5U C29A A57U A69C	≤ 0.5
C5U C29A A65C	≤ 0.5
C5U C29A U35G C46U U54G	≤ 0.5
C5U C29G A37C C49U C66A	0.627
C5U C29G A57G	0.655
C5U C29G C30A U64G A69C	≤ 0.5
C5U C29G C30G A65C	≤ 0.5
C5U C29G C33U	≤ 0.5
C5U C29G C34G	0.542
C5U C29G C49U A69U	≤ 0.5
C5U C29G G44A A57U	≤ 0.5
C5U C29G G63A	≤ 0.5
C5U C29G G68A	≤ 0.5
C5U C29U	0.867
C5U C29U A43G G48C C55A	≤ 0.5
C5U C29U A43U	0.89
C5U C29U A45C C60A	≤ 0.5
C5U C29U A45U	0.924
C5U C29U A69U	0.72
C5U C29U C31U U54G A65U G67A	≤ 0.5

Variant	yeast fitness
C5U C30A A42U	0.59
C5U C30A A65C	0.703
C5U C30A G39A C66G	≤ 0.5
C5U C30G A36U G51A G52A U64G	≤ 0.5
C5U C30G C31A G63C	≤ 0.5
C5U C30G C61U	≤ 0.5
C5U C30G G51C G56U	≤ 0.5
C5U C30G G56C	≤ 0.5
C5U C30U A37G	0.64
C5U C30U A40U	0.567
C5U C30U A40U A70C	≤ 0.5
C5U C30U A45U	0.701
C5U C30U C34G G38C A65C	≤ 0.5
C5U C30U C49G	0.62
C5U C30U G44C G67C	≤ 0.5
C5U C30U U47A G67C	0.542
C5U C31A C34A A36G	≤ 0.5
C5U C31G	0.918
C5U C31G A40G A45G C46G G48A	≤ 0.5
C5U C31G A45U C62U	0.629
C5U C31G C33G	0.579
C5U C31G C33G C34U G68A	0.671
C5U C31G C66U	0.736
C5U C31G G48C G58A	≤ 0.5

Variant	yeast fitness
C5U C31G G51C	0.572
C5U C31G G56C	0.527
C5U C31G G68C	0.645
C5U C31G U32C A37C G50C A69C	≤ 0.5
C5U C31U A57C G58A A69G	≤ 0.5
C5U C31U C33U C34G A40C G63A	≤ 0.5
C5U C31U C46U G51A	0.69
C5U C31U C61A	0.552
C5U C31U G39A A57C	0.574
C5U C31U G41A	0.831
C5U C31U G48C	0.682
C5U C31U G50A U54C C55G	≤ 0.5
C5U C31U G68C	0.653
C5U C33A A36C A37C A43G	≤ 0.5
C5U C33A A36C A37C A43G A69U	≤ 0.5
C5U C33A C55U	≤ 0.5
C5U C33A G39C G51C C62U A69C	0.543
C5U C33G A36U	≤ 0.5
C5U C33G C34G C46U	≤ 0.5
C5U C33G C34U G38C U47A	≤ 0.5
C5U C33G C46A C66A	≤ 0.5
C5U C33G C49A	≤ 0.5
C5U C33G C49A A70C	≤ 0.5
C5U C33G C55U	≤ 0.5

Variant	yeast fitness
C5U C33G G38A C60A	0.542
C5U C33U A37C A42U U47C G52A U54C G67A	≤ 0.5
C5U C33U A45C C46G A69U	≤ 0.5
C5U C33U A65G C66A	≤ 0.5
C5U C33U A69C	0.556
C5U C33U C49G A65C	≤ 0.5
C5U C33U C61U	0.632
C5U C33U G39A	0.649
C5U C34A A36G	≤ 0.5
C5U C34A A36G G63A	≤ 0.5
C5U C34A C49A U59G	≤ 0.5
C5U C34A C55G	≤ 0.5
C5U C34A G39C G52A G58A	≤ 0.5
C5U C34A G44C C62U	0.723
C5U C34A G50C	≤ 0.5
C5U C34A G63A	≤ 0.5
C5U C34A U53A A57U A65U	≤ 0.5
C5U C34A U64G	≤ 0.5
C5U C34G A45C C66G	≤ 0.5
C5U C34G A45U	0.534
C5U C34G A45U U53G A57G	0.672
C5U C34G A65C	0.525
C5U C34G C55A G63C	≤ 0.5
C5U C34U A42U	0.529

Variant	yeast fitness
C5U C34U A65U	0.565
C5U C34U A69U	0.59
C5U C34U C49G G52C C55U C62G	≤ 0.5
C5U C34U C49U U53C G67U	≤ 0.5
C5U C46A	1
C5U C46A C66U	0.663
C5U C46G C49G	0.527
C5U C46G C62U	0.697
C5U C46G C62U C66G	0.538
C5U C46G G52C C62G C66U	≤ 0.5
C5U C46G G68U	≤ 0.5
C5U C46U	1.07
C5U C46U A57G A70C	≤ 0.5
C5U C46U C55G U64A	0.638
C5U C49U A65C	0.745
C5U C49U A65U	0.644
C5U C49U C61A	≤ 0.5
C5U C49U C66U	0.887
C5U C49U G67C	0.608
C5U C49U U64A	≤ 0.5
C5U C55A A57C	≤ 0.5
C5U C55A C61G	≤ 0.5
C5U C55A C62A	≤ 0.5
